Screening data as filed in PubChem BioAssay.
The list is not random: actives were taken first. Their share in the collection is about 1.2%.
RBBP9 inh = inhibitors of human serine hydrolase RBBP9. 220,000 compounds, 0.2% hits. O75884. recombinant RBBP9, FP-Rh probe fluorescence polarization. inhibition, % at 7.94 µM;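 active = inhibition above the campaign mean of all tested compounds plus 3 SD, cut at about 14% in these data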
Target sequence (O75884 whole entry, looked up): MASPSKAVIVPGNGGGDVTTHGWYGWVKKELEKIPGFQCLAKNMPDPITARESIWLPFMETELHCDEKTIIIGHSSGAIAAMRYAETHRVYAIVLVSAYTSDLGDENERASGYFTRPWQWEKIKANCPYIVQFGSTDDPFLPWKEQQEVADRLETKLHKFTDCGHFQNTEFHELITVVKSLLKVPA
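Assay system: recombinant human RBBP9; Reagent: Serine-hydrolase probe FP-Rh, 375 nM pre-mixing; Doses: 7.94 µM single dose, 0.794% DMSO; Incubation: 30 min then 45 min, 25 °C; Detection: fluorescence polarization (mP), excitation 525 nm, emission 598 nm; Evaluation: percent inhibition from mP, scaled between DMSO and no-protein wells.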
Wee1 degr inh = human Wee1 degradation inhibition, primary screen; P30291; HeLa Luc-Wee1K328M stability, luciferase luminescence; 100% = proteasome inhibitor MG132 effect; reporter increase, % at 5 µM; 220,000 compounds, 1.2% hits;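 active = activation above the mean of all tested compounds plus 3 SD, set per screening run, cut at about 8.8% in these data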;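 also: cells exposed to compound for 20 h before luminescence read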
DNA FID counter = displaces DNA intercalator in HCV helicase counter-screen. DNA fluorescent intercalator displacement, fluorescence. inhibition, % at 7.9 µM. 290,000 compounds, 0.17% hits; in the data active = inhibition above about 37%;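 also: higher means more ethidium bromide displaced from hairpin DNA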
Rad51 HR inh = blocks human Rad51 in homologous recombination. Q06609. hRad51 DNA strand exchange, fluorescence dequenching. inhibition, % at 10 µM. 200,000 compounds, 0.085% hits. AID 1385;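 active = inhibition above 40% at the single screening dose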
Target sequence (Q06609 whole entry, looked up): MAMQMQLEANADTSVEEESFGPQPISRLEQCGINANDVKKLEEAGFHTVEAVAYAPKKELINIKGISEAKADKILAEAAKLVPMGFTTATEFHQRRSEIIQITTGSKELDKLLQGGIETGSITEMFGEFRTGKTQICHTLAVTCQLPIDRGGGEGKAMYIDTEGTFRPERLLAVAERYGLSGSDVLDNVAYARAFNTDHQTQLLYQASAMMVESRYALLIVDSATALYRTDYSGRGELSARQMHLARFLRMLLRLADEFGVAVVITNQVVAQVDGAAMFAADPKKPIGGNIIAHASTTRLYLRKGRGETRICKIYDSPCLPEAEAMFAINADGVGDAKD
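Material: hRad51 filaments on single-stranded DNA; Reagent: Donor/quencher-labelled 47-bp dsDNA substrate; Compound: 10 µM final, single point; Schedule: 37 °C 15-min filament assembly, 30-min compound preincubation, 15-min exchange; Technique: FRET fluorescence, excitation 485 nm, emission 520 nm; Benchmarks: control wells and blank wells on each plate.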
RBBP9 inh conf = confirmation of human RBBP9 inhibitors; shares compounds with RBBP9 inh; recombinant RBBP9, FP-Rh probe fluorescence polarization; inhibition, % at 7.94 µM; 410 compounds, 36% hits; AID 1537;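 active = inhibition above the hit cutoff derived for the primary screen, cut at about 15% in these data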
Large screens that a line does not name were inactive (follow-up assays come after a bar, where shown).

O=C(NCCc1ccccc1)c1ccccc1F	none
O=C(NCc1ccc2c(c1)OCO2)C1CC(=O)N(c2ccc(F)cc2)C1 (configuration not stated)	RBBP9 inh 17 | RBBP9 inh conf inactive
CCn1c(CSc2nnc(-c3ccncc3)n2C)nc2cc(C(=O)O)ccc21	RBBP9 inh 17 | RBBP9 inh conf 21
Cc1nc2ccccc2c(=O)n1/N=C/c1c(O)ccc2oc3c(c12)CCCC3	RBBP9 inh 19 (no result: Rad51 HR inh) | RBBP9 inh conf inactive
CCCNC(=S)Nc1ccc(Cl)cc1Cl	none (no result: Rad51 HR inh)
O=c1[nH]nc(CNc2ccc(O)cc2)c2ccccc12	RBBP9 inh 17 | RBBP9 inh conf inactive
O=C1NC2CCCCC2NC1CC(=O)N1CCN(c2ccccc2)CC1 (configuration not stated)	none (no result: Rad51 HR inh)
Cc1cc(-c2onc(C)c2C(N)=O)no1	RBBP9 inh 14 | RBBP9 inh conf inactive
CCOc1ccc(OCC)c(NC(=O)C2CCCN(c3ncccn3)C2)c1 (configuration not stated)	none (no result: Rad51 HR inh)
CC(C)c1c(C#N)c(N)nc(SCC(=O)c2cc3ccccc3oc2=O)c1C#N	none
CS(=O)(=O)N(CC(=O)Nc1cccnc1)c1ccc2c(c1)OCCO2	none
CC(=O)c1ccc(N2CCN(CN3C(=O)CC4(CCCC4)C3=O)CC2)c(F)c1	none (no result: RBBP9 inh, Wee1 degr inh, Rad51 HR inh)
COc1ccc(/C=C2\CCC/C(=C\C=N\N(C)C)C2=O)cc1	none
O=C(NCCCN1CCCC1=O)c1cc(-c2ccc3c(c2)OCO3)nc2ccccc12	none
CCC1(c2ccccc2)NC(=O)N(Cc2ccc(C(=O)OC)cc2)C1=O (configuration not stated)	none
Cn1cc(C=O)c2ccccc21	none
Oc1ccc(-c2cn3ccccc3n2)cc1	none
O=C(N/C(=C\c1ccccc1)C(=O)N1CCOCC1)c1ccccc1Cl	none (no result: RBBP9 inh, Wee1 degr inh, Rad51 HR inh)
CN(C(=O)Cn1nnc2ccccc2c1=O)C1CCCCC1	none (no result: RBBP9 inh, Wee1 degr inh, Rad51 HR inh)
N#Cc1ccc(-c2ccccc2)nc1SCC(=O)c1cc2ccccc2oc1=O	RBBP9 inh 30 | RBBP9 inh conf inactive
COc1ccc(OCc2nc3ccccc3[nH]2)cc1	none
NC(=O)c1sc2nc(-c3ccco3)ccc2c1N	none
C=CCn1c(SCC(=O)Nc2cc(C)c(Cl)cc2OC)nnc1-c1ccco1	none
Cc1ccc2cc(CCNC(=O)c3cccs3)c(=O)[nH]c2c1	RBBP9 inh 16 (no result: Rad51 HR inh) | RBBP9 inh conf inactive
O=[N+]([O-])c1ccc(C(=S)N2CCN(c3ccc(F)cc3)CC2)cc1	RBBP9 inh 15 | RBBP9 inh conf inactive
Oc1ccc(N2CCN(c3nnnn3-c3ccccc3)CC2)cc1	none
CCC(=O)Oc1ccc2c(C)cc(=O)oc2c1C(=O)CC	RBBP9 inh 18 | RBBP9 inh conf inactive
O=C(Cn1nnc2ccccc2c1=O)N1CCCc2ccccc21	RBBP9 inh 16 | RBBP9 inh conf inactive
O=C(CSc1nnc2ccccn12)N1CCOCC1	RBBP9 inh 14 | RBBP9 inh conf inactive
O=c1c2cc(N3CCOCC3)ccc2[nH]c(=S)n1Cc1ccccn1	RBBP9 inh 15 | RBBP9 inh conf inactive
COc1ccc(OC(C)C(=O)N2CCCc3ccccc32)cc1 (configuration not stated)	RBBP9 inh 17 | RBBP9 inh conf inactive
N#Cc1ccsc1NC(=O)CSc1ncn[nH]1	RBBP9 inh 15 | RBBP9 inh conf inactive
CCCCOc1cccc(C(=O)O)c1	none
Cc1c(N2C(=O)c3ccccc3C2=O)c(=O)n(-c2ccccc2)n1C	none
O=C(Cn1ccc([N+](=O)[O-])n1)N1CCCCCC1	RBBP9 inh 16 | RBBP9 inh conf inactive
CCCCC[C@H](O)/C=C/[C@@H]1[C@@H](C/C=C\CCCC(=O)OC)[C@@H](O)C[C@H]1O	RBBP9 inh 18 | RBBP9 inh conf 28
COc1ccc(-c2cc(-c3c(O)c(OC)c4occc4c3OC)[nH]n2)cc1OC	RBBP9 inh 15 | RBBP9 inh conf 53
OC(CNC1Cc2ccccc2C1)COc1ccc(F)cc1 (configuration not stated)	RBBP9 inh 15 (no result: Rad51 HR inh) | RBBP9 inh conf inactive
COc1ccc(C2=[N+]([O-])C(C)(C)N(O)C2C)cc1 (configuration not stated)	none
CCN(CC)/C(=N\S(=O)(=O)c1ccc(F)cc1)c1ccccc1	none (no result: RBBP9 inh, Wee1 degr inh, Rad51 HR inh)
CSCC[C@H](NC(=O)[C@H](Cc1ccccc1)n1c(=O)[nH]c2ccccc2c1=O)C(=O)N[C@@H](Cc1ccccc1)C(=O)O	none (no result: RBBP9 inh, Wee1 degr inh, Rad51 HR inh)
COc1cc(NC(=O)COC(C)=O)c(C)cc1[N+](=O)[O-]	none
CCc1cc(/C(Cc2ccc3ccccc3n2)=N\O)c(O)cc1O	RBBP9 inh 46 | RBBP9 inh conf 50
CC(=O)C(C(C)=O)c1c(Cl)c(O)c(O)c2c(C(=O)c3ccccc3)coc12	RBBP9 inh 26 | RBBP9 inh conf 34
COc1ccc(CC(=S)N2CCOCC2)cc1	none
CCn1c(C(=O)NCc2cccnc2)cc2sc(Cl)cc21	RBBP9 inh 15 (no result: Rad51 HR inh) | RBBP9 inh conf inactive
CSc1ccccc1C(=O)C1CCCN(Cc2cnn(-c3ccccc3)c2)C1 (configuration not stated)	RBBP9 inh 18 (no result: Rad51 HR inh) | RBBP9 inh conf inactive
COc1cc(/C=N/Nc2ccc(C(F)(F)F)cn2)cc(OC)c1O	RBBP9 inh 17 | RBBP9 inh conf 15
C/C(=C\c1ccccc1)C(=O)Nc1nccs1	none
Cc1cccc(N2CCN(C(=O)Cn3sc4nc(C)cc(C)c4c3=O)CC2C)c1 (configuration not stated)	RBBP9 inh 19 | RBBP9 inh conf 34
O=C(Nc1cccc(-n2cnnn2)c1)c1ccoc1COc1ccc(Cl)cc1	none (no result: RBBP9 inh, Wee1 degr inh, Rad51 HR inh)
Cc1cc(C(=O)NCCCn2ccnc2)cs1	none
Cc1ccc2nc(SCC(=O)N3CCN(c4ccccc4)CC3)[nH]c2c1	none
Cc1cc(C)nc(Sc2c(C)nn(-c3ccccc3)c2C)n1	RBBP9 inh 15 (no result: Rad51 HR inh) | RBBP9 inh conf inactive
CNC(=O)C(=O)Nc1c(O)c2ccccc2[nH]c1=O	RBBP9 inh 18 (no result: Rad51 HR inh) | RBBP9 inh conf inactive
CCCCCCCC1CC(CSC(=N)N)OC1=O (configuration not stated)	RBBP9 inh 23 (no result: Rad51 HR inh) | RBBP9 inh conf inactive
COc1ccc(NC(=O)CCN2CCN(S(=O)(=O)c3ccc(Cl)cc3)CC2)cc1	none
COc1cc2ncnc(NCCCN3CCOCC3)c2cc1OC	RBBP9 inh 15, DNA FID counter 76 (no result: Rad51 HR inh) | RBBP9 inh conf inactive
COc1ccc(NC(=O)c2ccc(-c3nn(C)c(=O)c4ccccc34)cc2)cc1C(N)=O	none
CCCCOP(=O)(OCCCC)C1(NS(=O)(=O)c2ccccc2)C=CC(=O)c2ccccc21 (configuration not stated)	RBBP9 inh 24 | RBBP9 inh conf 16
CCC/C(=N\NC(=O)c1csc(C)c1C)c1cccs1	RBBP9 inh 16 | RBBP9 inh conf inactive
O=c1ccc(N=Nc2ccccc2)ccc1O	RBBP9 inh 18 | RBBP9 inh conf inactive
Cc1cc(-c2ccc(C(C)C)c(S(=O)(=O)Nc3ccccn3)c2)on1	none (no result: RBBP9 inh, Wee1 degr inh, Rad51 HR inh)
COc1cc(-n2nnnc2SCC(=O)N2CCN(c3ccc(F)cc3)CC2)c(OC)cc1Cl	RBBP9 inh 16 | RBBP9 inh conf inactive
O=C(c1ccc(Cl)cc1)N(Cc1ccco1)C1CCS(=O)(=O)C1 (configuration not stated)	none (no result: RBBP9 inh, Wee1 degr inh, Rad51 HR inh)
CC(=O)CCn1cnc([N+](=O)[O-])n1	none
CCOC(=O)C1=C(SCC(=O)Nc2ccccc2)NC(=O)C(C#N)C12CCCCC2 (configuration not stated)	RBBP9 inh 15 | RBBP9 inh conf inactive
